Measured values as given in ChEMBL document CHEMBL1143123, “Novel analogs of D-e-MAPP and B13. Part 2: signature effects on bioactive sphingolipids” (2008).
Active and inactive are the calls of the source. No cut-off for these calls is given here.

Columns and labels:
MCF7 [1] = experiment: Inhibition of acid ceramidase in human MCF7 cells assessed as enzyme degradation at 10 uM after 5 hrs; format: cell-based
MCF7 [2] = experiment: (§1) Increase in endogenous C14-ceramide level in human MCF7 cells at 10 uM upto 24 hrs; format: functional, cell-based
Procedure, shortened: (§2)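 MCF7 cells grown in RPMI 1640 with 10% FCS at 37 °C, 5% CO2. Seeded at ~50% density (1×10^6 cells), treated 24 h later with compounds in ethanol (0.1% final); controls got ethanol only. Cells washed in cold PBS and lipids extracted. Cer species and Sph quantified by HPLC-MS/MS (MRM, positive ion) against internal standards and calibration curves. Values given as pmol/nmol phospholipid and compared with ethanol controls.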

MCF7 [3] = experiment: Decrease in endogenous C24:1-ceramide level in human MCF7 cells at 10 uM after 24 hrs; format: functional; procedure, shortened: as §2
MCF7 [4] = experiment: Increase in endogenous C14-ceramide level in human MCF7 cells at 10 uM after 24 hrs; format: functional; procedure, shortened: as §2
MCF7 [5] = experiment: Increase in endogenous C16-ceramide level in human MCF7 cells at 10 uM after 24 hrs; format: functional, cell-based; procedure, shortened: as §2
MCF7 [6] = experiment: Decrease in endogenous sphingosine level in human MCF7 cells at 10 uM upto 24 hrs; format: functional, cell-based; procedure, shortened: as §2
MCF7 [7] = experiment: Decrease in endogenous C24-ceramide level in human MCF7 cells at 10 uM after 24 hrs; format: functional; procedure, shortened: as §2
MCF7 [8] = experiment: Decrease in endogenous sphingosine level in human MCF7 cells at 1 uM after 24 hrs; format: functional; procedure, shortened: as §2
MCF7 [9] = experiment: Increase in endogenous sphingosine level in human MCF7 cells >5 uM after 24 hrs; format: functional, cell-based
Procedure, shortened: (§3)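 MCF7 cells grown in RPMI 1640 with 10% FCS at 37 °C in 5% CO2. Seeded near 50% density and treated 24 h later with compound in ethanol (0.1% final); controls got ethanol alone. Cells washed in cold PBS and extracted. Cer species, Sph and S1P measured by HPLC-MS/MS (C8 column, positive-ion MRM) against internal standards and calibration curves. Results given as pmol/nmol phospholipid phosphate, relative to ethanol controls.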

MCF7 [10] = experiment: Increase in endogenous ceramide level in human MCF7 cells upto 10 uM after 24 hrs; format: functional; procedure, shortened: as §3
MCF7 [11] = experiment: Increase in endogenous C16-ceramide level in human MCF7 cells after 24 hrs; format: functional; procedure, shortened: as §2
MCF7 [12] = experiment: Increase in endogenous C14-ceramide level in human MCF7 cells at 10 uM within 30 mins; format: functional; procedure, shortened: as §2
MCF7 [13] = experiment: Induction of endogenous C16-ceramide formation in human MCF7 cells after 10 hrs; format: functional; procedure, shortened: as §3
MCF7 [14] = experiment: Increase in endogenous ceramide level in human MCF7 cells at 10 uM after 24 hrs; format: functional; procedure, shortened: as §3
MCF7 [15] = experiment: Increase in endogenous C24:1-ceramide level in human MCF7 cells after 24 hrs; format: functional; procedure, shortened: as §3
MCF7 [16] = experiment: Increase in endogenous sphingosine level in human MCF7 cells after 24 hrs; format: functional; procedure, shortened: as §3
MCF7 [17] = experiment: Increase in endogenous sphingosine-1-phosphate level in human MCF7 cells after 5 to 10 hrs; format: functional, cell-based; procedure, shortened: as §3
MCF7 [18] = experiment: Induction of endogenous C24:1-ceramide formation in human MCF7 cells after 10 hrs; format: functional; procedure, shortened: as §3
MCF7 [19] = experiment: Increase in endogenous sphingosine level in human MCF7 cells at 10 uM after 5 hrs; format: functional; procedure, shortened: as §3
MCF7 [20] = experiment: Increase in endogenous C14-ceramide level in human MCF7 cells after 24 hrs; format: functional; procedure, shortened: as §2
MCF7 [21] = experiment: Induction of endogenous C14-ceramide formation in human MCF7 cells after 10 hrs; format: functional; procedure, shortened: as §3
MCF7 [22] = experiment: Increase in endogenous C24-ceramide level in human MCF7 cells upto 24 hrs; format: functional; procedure, shortened: as §3
MCF7 [23] = experiment: Increase in endogenous C24:1-ceramide level in human MCF7 cells upto 24 hrs; format: functional; procedure, shortened: as §3
MCF7 [24] = experiment: Increase in endogenous C24:1-ceramide level in human MCF7 cells at 10 uM upto 0.5 hrs; format: functional, cell-based; procedure, shortened: as §3
MCF7 [25] = experiment: as §1; format: functional; procedure, shortened: as §2
MCF7 [26] = experiment: Increase in endogenous C24-ceramide level in human MCF7 cells at 10 uM upto 0.5 hrs; format: functional, cell-based; procedure, shortened: as §2
MCF7 [27] = experiment: Increase in endogenous C16-ceramide level in human MCF7 cells at 10 uM upto 0.5 hrs; format: functional, cell-based; procedure, shortened: as §2
MCF7 [28] = experiment: Increase in endogenous C16-ceramide level in human MCF7 cells upto 24 hrs; format: functional; procedure, shortened: as §2
MCF7 [29] = experiment: Decrease in endogenous sphingosine level in human MCF7 cells at 10 uM upto 0.5 hrs; format: functional, cell-based; procedure, shortened: as §2
MCF7 [30] = experiment: Increase in endogenous C24-ceramide level in human MCF7 cells after 24 hrs; format: functional; procedure, shortened: as §2
MCF7 [31] = experiment: Increase in endogenous ceramide level in human MCF7 cells at more than 5 uM after 24 hrs; format: functional, cell-based; procedure, shortened: as §3
MCF7 [32] = experiment: Growth inhibition of human MCF7 cells after 48 hrs; format: functional, cell-based
MCF7 [33] = experiment: Decrease in endogenous C24:1-ceramide level in human MCF7 cells at 10 uM; parameters: scale not given: the % may be the effect or the level left
MCF7 [34] = experiment: Increase in endogenous ceramide level in human MCF7 cells at 50 uM after 24 hrs; format: functional; procedure, shortened: as §3
MCF7 [35] = experiment: Increase in endogenous C14-ceramide level in human MCF7 cells at 10 uM after 2.5 hrs; format: functional; procedure, shortened: as §2
MCF7 [36] = experiment: Increase in endogenous C24-ceramide level in human MCF7 cells at 50 uM after 24 hrs; format: functional; procedure, shortened: as §3
MCF7 [37] = experiment: Decrease in endogenous sphingosine level in human MCF7 cells at 50 uM after 24 hrs; format: functional; parameters: scale not given: the % may be the effect or the level left; procedure, shortened: as §2
MCF7 [38] = experiment: Increase in endogenous C16-ceramide level in human MCF7 cells at 10 uM after 1 to 2.5 hrs; format: functional; procedure, shortened: as §2
MCF7 [39] = experiment: Increase in endogenous C18-ceramide level in human MCF7 cells at 10 uM after 2.5 hrs; format: functional; procedure, shortened: as §2
MCF7 [40] = experiment: Increase in endogenous C16-ceramide level in human MCF7 cells at 50 uM after 24 hrs; format: functional; procedure, shortened: as §2
MCF7 [41] = experiment: Increase in endogenous C24:1-ceramide level in human MCF7 cells at 50 uM after 24 hrs; format: functional; procedure, shortened: as §3
MCF7 [42] = experiment: Inhibition of endogenous sphingosine level in human MCF7 cells at 10 uM after 2.5 hrs; format: functional, cell-based; procedure, shortened: as §3

SMILES: CCCCCCCCCCCCCCN[C@H](CO)[C@H](O)c1ccc([N+](=O)[O-])cc1.Cl
- Activity (MCF7 [1]): Active
- Activity (MCF7 [2]): Active
- Activity (MCF7 [3]): Active
- Activity (MCF7 [4]): 850%
- Activity (MCF7 [5]): Active
- Activity (MCF7 [6]): Active
- Activity (MCF7 [7]): Active
- Activity (MCF7 [8]): Active

SMILES: C[C@@H](NC(=O)CCCCCCCCCCCCCCC[n+]1ccccc1)[C@@H](O)c1ccccc1.[Br-]
- Activity (MCF7 [9]): Active
- Activity (MCF7 [10]): 260%
- Activity (MCF7 [11]): Dose-dependent effect
- Activity (MCF7 [12]): 190%
- Activity (MCF7 [13]): 157%
- Activity (MCF7 [14]): 260%
- Activity (MCF7 [15]): Dose-dependent effect
- Activity (MCF7 [16]): Dose-dependent effect
- Activity (MCF7 [17]): Active
- Activity (MCF7 [18]): 142%
- Activity (MCF7 [19]): 300%
- Activity (MCF7 [20]): Dose-dependent effect
- Activity (MCF7 [21]): 310%

SMILES: O=C(CCCCCCCCCCCCCCC[n+]1ccccc1)N[C@H](CO)[C@H](O)c1ccc([N+](=O)[O-])cc1.[Br-]
- Activity (MCF7 [22]): 130%
- Activity (MCF7 [23]): 260%
- Activity (MCF7 [11]): 800%
- Activity (MCF7 [24]): Active
- Activity (MCF7 [15]): 270%
- Activity (MCF7 [16]): 350%
- Activity (MCF7 [25]): 760%
- Activity (MCF7 [26]): Active
- Activity (MCF7 [27]): Active
- Activity (MCF7 [28]): 820%
- Activity (MCF7 [17]): Active
- Activity (MCF7 [29]): Active
- Activity (MCF7 [20]): 800%
- Activity (MCF7 [30]): 140%

SMILES: CCCCCCCCCCCCCC(=O)N[C@H](CO)[C@H](O)c1ccc([N+](=O)[O-])cc1
- Activity (MCF7 [31]): Active
- Activity (MCF7 [32]): Active
- Activity (MCF7 [33]): 80%
- Activity (MCF7 [34]): 300%
- Activity (MCF7 [35]): 120%
- Activity (MCF7 [36]): 220%
- Activity (MCF7 [37]): 50%
- Activity (MCF7 [38]): 120%
- Activity (MCF7 [39]): Active
- Activity (MCF7 [40]): 340%
- Activity (MCF7 [41]): 380%
- Activity (MCF7 [7]): 80%

SMILES: CCCCCCCCCCCCCCN[C@H](C)[C@H](O)c1ccccc1
- Activity (MCF7 [42]): Active
